Screens deposited in PubChem by Sanford-Burnham Center for Chemical Genomics.
SENP6 block: SENP6 protease inhibitors, primary screen, biochemical, luminescence, uHTS; Sentrin-specific protease 6 (Homo sapiens), Q9GZR1; inhibition, % at 10 µM; 1.8% of 330,000 active; Recombinant SENP6 catalytic domain, aminoluciferin luminescence;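 active means inhibition above about 50% at the single tested dose, limit read from the data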;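 further: plate controls were DMSO wells with enzyme for no effect and DMSO wells lacking enzyme for full effect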
SENP8 block-1: human SENP8 protease inhibitors, primary screen, biochemical, fluorescence, Nedd8 protein substrate, uHTS. 0.64% of 360,000 active. inhibition, % at 20 µM. Sentrin-specific protease 8 (Homo sapiens), Q96LD8. AID 602440, 2012. recombinant SENP8; in the data active means inhibition mostly above about 40%, no sharp cut-off; inactive means mostly below about 27%
SENP1 FRET inh: human SENP1 catalytic domain inhibitors, primary screen, biochemical, FRET, uHTS. Sentrin-specific protease 1 (Homo sapiens), Q9P0U3. recombinant SENP1 catalytic domain, CyPet-SUMO1-YPet FRET cleavage. inhibition, % at 10 µM. 0.21% of 360,000 active. AID 624204, 2012;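 active means inhibition at least 30% at 10 µM, raw YFP signal under a set limit, fluorescence ratio 0.5 to 1.5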;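 further: 0% = enzyme with DMSO and 100% = no enzyme wells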
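Test system: human SENP1 catalytic domain; medium: Tris pH 8 buffer plus EDTA, NaCl, BME, BSA, NP40, catalase; incubation: 50 min reaction at room temperature; technique: FRET, CFP and YFP emission; controls: no-enzyme low control and enzyme-plus-DMSO high control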
SENP7 inh: SENP7 protease inhibitors, primary screen, biochemical, luminescence, uHTS | inhibition, % at 5 µM | 1.5% of 330,000 active | Sentrin-specific protease 7 (Homo sapiens), Q9BQF6 | recombinant SENP7, Z-RLRGG-aminoluciferin luminescence, 40 min | AID 434973, 2010;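 active means inhibition above about 50% at the single test dose, limit read from the data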;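 further: plate controls were DMSO with enzyme for no effect and no enzyme buffer wells for full effect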
Target sequence (Q9BQF6 706-1050 limits assumed): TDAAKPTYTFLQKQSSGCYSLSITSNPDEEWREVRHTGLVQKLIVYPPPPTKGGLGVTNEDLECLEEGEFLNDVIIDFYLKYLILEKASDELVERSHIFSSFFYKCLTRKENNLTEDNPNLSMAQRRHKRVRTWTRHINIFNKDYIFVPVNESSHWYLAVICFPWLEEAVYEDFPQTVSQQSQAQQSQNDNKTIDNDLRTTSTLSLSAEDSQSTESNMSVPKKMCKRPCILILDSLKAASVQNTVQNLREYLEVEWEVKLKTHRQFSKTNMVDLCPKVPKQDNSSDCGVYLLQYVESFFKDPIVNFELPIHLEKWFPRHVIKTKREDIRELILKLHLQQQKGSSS
SENP8 block-2: SENP8 protease inhibitors, primary screen, biochemical, luminescence; purified SENP8, Z-RLRGG-aminoluciferin cleavage; AID 2540, 2010; 1.2% of 330,000 active; inhibition, % at 10 µM; Sentrin-specific protease 8 (Homo sapiens), Q96LD8; in the data active means inhibition above about 50%
SENP8 conf: SENP8 protease inhibitors, retest, confirmation, biochemical, luminescence, single concentration; shares compounds with SENP7 inh; Recombinant SENP8, Z-RLRGG-aminoluciferin luminescence, 60 min; inhibition, % at 12.5 µM; 40% of 6,200 active;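 active means mean inhibition across replicates above about 50%, limit read from the data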
SENP6 conf: SENP6 protease inhibitors, confirmation, biochemical, luminescence, single concentration; shares compounds with SENP7 inh; AID 488915, 2010; inhibition, % at 12.5 µM; 58% of 6,200 active; recombinant SENP6, Z-RLRGG-aminoluciferin luminescence
SENP7 conf: SENP7 protease inhibitors, retest, confirmation, biochemical, luminescence, single concentration; shares compounds with SENP7 inh; recombinant SENP7, Z-RLRGG-aminoluciferin luminescence, 40 min; inhibition, % at 12.5 µM; 69% of 6,200 active
Casp3 SENP sel: caspase-3 protease inhibitors, confirmation, selectivity assay for SENP inhibitor project, biochemical, single concentration. shares compounds with SENP7 inh. purified caspase-3, Z-DEVD-aminoluciferin luminescence, 60 min. inhibition, % at 12.5 µM. 60% of 6,200 active. AID 488918, 2010;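 active means mean inhibition above about 50%, limit read from the data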;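 further: plate controls were enzyme with DMSO for no effect and wells without caspase-3 for full effect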
Luc interf: luminescence interference (SENP counter-screen); Pre-incubated SENP8/Z-RLRGG-aminoluciferin, luciferase luminescence interference; 39% of 6,200 active; shares compounds with SENP7 inh; AID 488919; inhibition, % at 12.5 µM;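 active means mean inhibition above about 50% when retested at one dose, limit read from the data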;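 further: plate controls were DMSO wells with completed reaction for no effect and substrate without enzyme for full effect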
Active calls of the source: *; . = not tested or not shown. In the library only some 2.5% were active in any assay of this set; here they are far more common.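 How the source made its calls, unless noted: active means mean inhibition above about 50% in the one-dose retest (limit read from the data); inactive means the rest.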

SMILES	SENP6 block	SENP8 block-1	SENP1 FRET inh	SENP7 inh	SENP8 block-2	SENP8 conf	SENP6 conf	SENP7 conf	Casp3 SENP sel	Luc interf
CN1CCc2cc3c(c4c2[C@H]1[C@H](O)c1ccccc1-4)OCO3	59*	-15	-32	43	16	33	78*	64*	70*	9
O=C(O)c1cc(-c2ccc3c(c2)OCO3)nc2ccc(Cl)cc12	-5	-372	-2	-3	0	.	.	.	.	.
CCOC(=O)c1c2c3c(cccc3n(C)c1=O)C(=O)c1ccccc1-2	25	17	18	-2	10	.	.	.	.	.
CC1=C(C(=O)N(C(C)C)C(C)C)CC(CC(=O)NC2CCCC2)C(=O)N1Cc1ccc(C(C)(C)C)cc1 (centres undefined)	.	16	1	.	.	.	.	.	.	.
Brc1ccc(-c2nc3ccccc3s2)s1	95*	-376	-4	96*	95*	66*	82*	87*	28	67*
C=C(C)CNC(=O)c1ccc2nc(Cc3ccc(OC)cc3)oc2c1	49	33	3	51*	17	40	39	75*	66*	48
CC(=O)N1CCN(S(=O)(=O)c2cccc(C(=O)OCC(=O)NCc3ccccc3Cl)c2)CC1	.	19	3	.	.	.	.	.	.	.
Cc1ccc(S(=O)(=O)N2CCN(CC(=O)N/N=C/c3ccco3)CC2)cc1	12	7	3	5	-3	.	.	.	.	.
Cc1cnc(C(=O)NC2CCSc3ccccc32)cn1 (centres undefined)	2	1	-4	-4	-2	.	.	.	.	.
CCOC(=O)CSC1=N/C(=C\c2ccc(OC)c(OC)c2)C(=O)N1C	-6	-91	-97	1	-3	.	.	.	.	.
Cn1c(N)c(C(=O)COC(=O)COc2ccccc2Cl)c(=O)n(C)c1=O	-19	7	1	-17	-11	.	.	.	.	.
COc1ccccc1NC(=O)Nc1ccc(N2CCOCC2)cc1	64*	11	1	56*	39	65*	62*	87*	80*	66*
O=C(OCC(=O)N1CCC(c2ccccc2)=N1)c1ccc([N+](=O)[O-])s1	56*	25	2	15	63*	37	74*	26	9	7
C=CCn1c(SCC(=O)Nc2ccc(NC(=O)c3ccco3)c(OC)c2)nnc1-c1ccncc1	74*	1	-1	13	-4	-24	-20	-11	-12	-8
COc1ccc(-c2csc(C3=C(O)CN(C(C)C)C3=N)n2)cc1OC	-2	-7	-15	4	-5	.	.	.	.	.
O=c1oc(-c2cccs2)nc2sc3c(c12)CCC3	23	-127	-24	-16	15	.	.	.	.	.
Cc1ccc(NC(=S)N/N=C/c2c(Cl)cccc2Cl)c(C)c1	3	29	1	10	0	.	.	.	.	.
O=C(CCCN1C(=O)/C(=C/c2ccc3c(c2)OCO3)SC1=S)Nc1cccc(C(=O)O)c1	82*	10	-4	48	76*	60*	82*	90*	63*	46
CCOCC(=O)Nc1cc(C(=O)Nc2cc(C)cc(C)c2)ccc1Cl	-32	.	.	93*	79*	83*	54*	90*	89*	47
